# Reference: ChEMBL document CHEMBL4411315, “Discovery of Novel Dual Histone Deacetylase and Mammalian Target of Rapamycin Target Inhibitors as a Promising Strategy for Cancer Therapy” (J Med Chem, 2019)
# Key:
# Histone deacetylase 7 = Histone deacetylase 7 (Homo sapiens, UniProt Q8WUI4); test: Inhibition of recombinant full length N-terminal GST-tagged human HDAC7 expressed in baculovirus expression system using Ac-peptide-AMC as substrate preincubated for 15 mins followed by substrate addition and measured after 1 hr by fluorescence assay
# MV4-11 [1] = test: Cell cycle arrest in human MV4-11 cells assessed as accumulation at G0/G1 phase at 10 nM after 24 hrs by propidium iodide/RNase staining-based FACS analysis (reference value: 44.79%); type: functional
# MV4-11 [2] = test: Cell cycle arrest in human MV4-11 cells assessed as accumulation at G0/G1 phase at 1.25 nM after 24 hrs by propidium iodide/RNase staining-based FACS analysis (reference value: 44.79%); type: functional
# MM1.S [3] = test: Cell cycle arrest in human MM1S cells assessed as accumulation at G2/M phase at 1.25 nM after 24 hrs by propidium iodide/RNase staining-based FACS analysis (reference value: 26.29%); type: functional
# MV4-11 [4] = test: Induction of apoptosis in human MV4-11 cells assessed as early apoptotic cells at 20 nM after 48 hrs by Annexin V-FITC/propidium iodide staining-based flow cytometric analysis (reference value: 10.7%); type: functional
# MV4-11 [5] = test: Induction of apoptosis in human MV4-11 cells assessed as early apoptotic cells at 80 nM after 48 hrs by Annexin V-FITC/propidium iodide staining-based flow cytometric analysis (reference value: 10.7%); type: functional
# [6] = molecular target: Serine/threonine-protein kinase mTOR (Homo sapiens, UniProt P42345); test: Inhibition of recombinant N-terminal FLAG-tagged human mTOR (1362 to end residues) using ULight-4E-BP1 (Thr37/46) peptide as substrate after 1 hr by fluorescence assay
# Summary of the method: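 mTOR enzyme, ATP, compound and ULight-4E-BP1 (Thr37/46) peptide in kinase buffer were incubated 1 h at room temperature. EDTA quench plus Eu-anti-phospho-4E-BP1 antibody was added and equilibrated 1 h. TR-FRET was read at excitation 320 or 340 nm and emission 665 nm. Curves were fitted, and values are means of at least two experiments.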
# MM1.S [7] = test: Induction of apoptosis in human MM1S cells assessed as necrotic cells at 160 nM after 48 hrs by Annexin V-FITC/propidium iodide staining-based flow cytometric analysis (reference value: 0.32%); type: functional
# Chain of Histone deacetylase 7 (Q8WUI4 whole entry): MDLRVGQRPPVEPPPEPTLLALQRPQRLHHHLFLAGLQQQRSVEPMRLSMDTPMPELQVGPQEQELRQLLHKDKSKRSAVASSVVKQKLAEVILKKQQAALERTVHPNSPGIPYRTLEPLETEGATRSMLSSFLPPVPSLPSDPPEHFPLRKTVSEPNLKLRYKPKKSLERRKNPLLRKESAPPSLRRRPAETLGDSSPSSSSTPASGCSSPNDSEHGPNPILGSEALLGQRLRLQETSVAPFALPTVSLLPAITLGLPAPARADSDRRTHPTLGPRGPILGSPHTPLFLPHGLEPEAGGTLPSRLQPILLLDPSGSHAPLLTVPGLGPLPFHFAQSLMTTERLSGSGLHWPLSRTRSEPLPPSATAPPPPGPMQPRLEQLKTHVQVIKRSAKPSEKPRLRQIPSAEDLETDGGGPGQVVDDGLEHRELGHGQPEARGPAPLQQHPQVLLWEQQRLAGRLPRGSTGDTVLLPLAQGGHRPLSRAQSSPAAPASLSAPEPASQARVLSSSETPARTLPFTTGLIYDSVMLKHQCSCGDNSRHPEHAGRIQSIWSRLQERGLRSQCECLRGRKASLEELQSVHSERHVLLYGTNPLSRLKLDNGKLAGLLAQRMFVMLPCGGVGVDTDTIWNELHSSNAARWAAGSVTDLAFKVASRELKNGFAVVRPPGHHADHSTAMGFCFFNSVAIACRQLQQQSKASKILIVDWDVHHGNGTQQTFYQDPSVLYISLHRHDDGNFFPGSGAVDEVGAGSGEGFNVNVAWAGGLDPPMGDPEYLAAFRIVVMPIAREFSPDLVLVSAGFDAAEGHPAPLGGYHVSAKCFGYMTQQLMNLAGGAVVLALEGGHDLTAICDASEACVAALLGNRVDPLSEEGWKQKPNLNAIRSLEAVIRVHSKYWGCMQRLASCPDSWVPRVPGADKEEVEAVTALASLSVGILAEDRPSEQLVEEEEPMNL
smiles,measurement,setting,value
C[C@@H]1CN(C(=O)Nc2ccc(-c3nc(N4CCOCC4)c4cnn(CCCCCCC(=O)NO)c4n3)cc2)CCO1,IC50,Histone deacetylase 7,> 1000 nM
same,Activity,MV4-11 [1],65.4%
same,Activity,MV4-11 [2],46.85%
same,Activity,MM1.S [3],24.1%
same,Activity,MV4-11 [4],38.2%
same,Activity,MV4-11 [5],37.6%
same,IC50,[6],1.2 nM
same,Activity,MM1.S [7],3.39%
